Source: the RNAGym collection of RNA variant scans (doi:10.1126/science.aae0568)
Variants at the floor of the assay were thinned out.

B1: tRNA (parent)
chain: GUUCCGUUGGCGUAAUGGUAACGCGUCUCCCUCCUAAGGAGAAGACUGCGGGUUCGAGUCCCGUACGGAACG

Variants of: B1
Assay: yeast fitness relative to wild type (ratio to wild type); higher = fitter; tRNA-Arg(CCU), competitive growth, 37 C, YPD
How it was run: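 For this measurement, the tRNA-Arg(CCU) gene was varied by chemical synthesis at a 3% per-site mutation rate across 69 sites, and each variant was placed at the native genomic locus in Saccharomyces cerevisiae. The pooled strains went through a 24-hour competition in YPD at 37°C in six parallel replicates, with amplicons from start and end populations read by 100-nucleotide paired-end sequencing. Darwinian fitness relative to wild type followed from the change in each genotype's frequency. Genotypes needed ≥ 100 starting reads, and estimates < 0.5 were set to 0.5.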

Point of comparison: A14C G18A, yeast fitness 0.59. Against it:
- U13G A70U — higher, 1.11
- U13G A70G — higher, 0.831
- U13G A70C — higher, 0.843
- U13G G25A A69U — higher, 0.798
- A14C A45C C60G — lower, ≤ 0.5
- U13G A20G C22G — lower, 0.581
- A14C A20U — higher, 0.641
- A14C G17C C27U U47G — lower, ≤ 0.5
- U13G A45U A70C — higher, 0.649
- U13G C24U U28A A42G — lower, ≤ 0.5
- U13G U35A A37G A43U A45C A65C — lower, ≤ 0.5
- A14C A20C A42G G44A — higher, 0.633
- A14C A43G G68C — higher, 0.65
- A14C A21G C29A C34U — higher, 0.612
- U13G G38C — higher, 0.757
- U13G C49U — higher, 0.693
- A14C C29A — higher, 0.596
- U13G C33G A40G C60A — lower, ≤ 0.5
- A14C C24G A45C U59C C61U — lower, ≤ 0.5
- A14C A15C C27U C29A C34G G39A G50C — lower, ≤ 0.5
- A14C C46U G50C C61A A70C — lower, ≤ 0.5
- U13G U53C U64C — lower, ≤ 0.5
- A14C A20C C33G A65C C66U — higher, 0.758
- A14C A15C — lower, 0.518
- A14C C55A A69C — lower, ≤ 0.5
- A14C A43G — higher, 0.628
- A14C A43U — higher, 0.731
- A14C C27G C33A A45U G67U — lower, ≤ 0.5
- A14C C27G — lower, 0.574
- A14C C61U A65C — lower, ≤ 0.5
- A14C A42G G68C — lower, ≤ 0.5
- A14C A21C C29G — lower, ≤ 0.5
- A14C C22G G25A C31U G58A — lower, ≤ 0.5
- U13G C30G A40G — lower, ≤ 0.5
- A14C A20C U32C — lower, ≤ 0.5
- A14C A45U C62A — lower, ≤ 0.5
- A14C A40G C62G G68A — lower, ≤ 0.5
- A14C C30U G41C — lower, 0.589
- A14C C46U U53A — lower, ≤ 0.5
- A14C G18A C30U C49A — lower, ≤ 0.5
- U13G C29U C33U — lower, 0.57
- A14C A20U U35C A65G A69U — lower, ≤ 0.5
- U13G U35C G38A A42U G58C A65U — lower, ≤ 0.5
- U13G A42U G44A C49A — higher, 0.602
- A14C C27U C31U C33A C55U — lower, ≤ 0.5
- A14C C22U C55U C61G C62G — lower, ≤ 0.5
- A14C A36C A69U — higher, 0.905
- A14C A15U A40C G48A — lower, ≤ 0.5
- A14C C27U U47C C60G — higher, 0.641
- A14C G18A G48A — lower, ≤ 0.5
- U13G A14U U16A G17U G67C — lower, ≤ 0.5
- U13G C30A A65U A69C — lower, ≤ 0.5
- A14C A40G A57G — lower, 0.539
- A14C A40G C49U G58A — lower, ≤ 0.5
- A14C C24G G52C C55U C66U — lower, ≤ 0.5
- U13G C49U U59C — lower, ≤ 0.5
- A14C C27A C31A A70U — lower, ≤ 0.5
- A14C C33G — higher, 0.726
- U13G U47A — higher, 0.976
- A14C C62G A70G — higher, 0.632
- U13G A69C — higher, 0.951
- A14C A20U C33U — lower, ≤ 0.5
- A14C A15U U16A G44A A57U — lower, ≤ 0.5
- A14C C27G C33A A45U G63C A69G — lower, ≤ 0.5
- U13G U16G C31G C49U — lower, ≤ 0.5
- A14C A40G A42U — lower, ≤ 0.5
- A14C A45U G48A — lower, ≤ 0.5
- U13G C22G C30U A36G A40U U54G — lower, ≤ 0.5
- A14C C22G U26G — lower, ≤ 0.5
- A14C C22G G52C A65U — lower, ≤ 0.5
- A14C A20C A42G G44A U47C — lower, ≤ 0.5
- A14C A20G C22U C30U — lower, ≤ 0.5
- U13G U47A G68A — higher, 0.737
- A14C A57C G68C — lower, ≤ 0.5
- A14C A69U — higher, 0.763
- A14C C27G C46G A57G A65G — lower, ≤ 0.5
- A14C C29U G39C U54C — higher, 0.678
- U13G A14C G39C G41A C60G C61U C62G A65U — lower, ≤ 0.5
- U13G G44A C46U A69C — higher, 0.646
- U13G C31U U35A A57C — higher, 0.61
- A14C C27A G39A C55U A70G — lower, ≤ 0.5
- U13G U28A C30A A69U — lower, 0.554
- A14C C22A C46A C66U — lower, ≤ 0.5
